Measured values as given in publication PMC5424638 (Biomolecules & Therapeutics, 2016).

Columns and labels:
[1] = Cytotoxicity assay; format: cell-based, rat; conditions: Sprague-Dawley, rat, primary neonatal rat cardiomyocytes
Method in brief: (§1)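 Ventricles from 1–3-day-old Sprague-Dawley rats were digested with 0.05% collagenase II/0.05% trypsin at 37°C, pre-plated 1.5 h to remove nonmyocytes, and cultured 3 days in DMEM/10% FBS. Cells were exposed to test compound at 0.01–1000 µM for 72 h (final DMSO ≤0.05%). MTT was added for 4 h at 37°C and absorbance read at 570 nm. TC50 (50% viability loss vs untreated) came from at least three dose-response curves.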

[2] = tested on: neonatal rat cardiomyocytes; assay: Cytotoxicity assay; format: cell-based; conditions: for 50% toxic concentration (CC50) fold higher than in the cinnamaldehyde group: cardiomyocytes
Method in brief: as §1

[3] = tested on: TNF-α mRNA; assay: TNF-α mRNA expression in CVB3-infected cardiomyocytes; format: cell-based, rat; conditions: 10 μM, 12 h
Method in brief: (§2)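 Neonatal rat cardiomyocytes were infected with CVB3 and then incubated with 10 µM test compound. Cytokine mRNA expression in the cells was measured by real-time PCR after 12 h. Data are given as mean ± SD.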

[4] = tested on: IL-6; assay: IL-6 protein expression in CVB3-infected cardiomyocytes; format: cell-based, rat; conditions: 10 μM, 24 h
Method in brief: (§3)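 CVB3-infected neonatal rat cardiomyocytes were treated with 10 µM test compound for 24 h. Whole-cell lysates (equal protein) were run on 15% SDS-PAGE and transferred to nitrocellulose. Membranes were blocked in 5% skimmed milk for 2 h at room temperature, probed with cytokine and GAPDH antibodies overnight at 4°C, then with HRP secondary for 1 h, and detected by chemiluminescence. Bands were expressed as ratio to GAPDH (n=3, mean ± SD).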

[5] = tested on: IL-6 mRNA; assay: IL-6 mRNA expression in CVB3-infected cardiomyocytes; format: cell-based, rat; conditions: 10 μM, 12 h
Method in brief: as §2

[6] = tested on: CVB3; assay: Virus titration from heart homogenate of CVB3-infected mice; format: in vivo, BALB/c mice; conditions: day 7, n=10
[7] = Pharmacokinetics in rats after single oral administration; format: in vivo, rat; conditions: single oral dose 20 mg/kg, preliminary, unpublished data
[8] = tested on: TNF-α; assay: TNF-α protein expression in CVB3-infected cardiomyocytes; format: cell-based, rat; conditions: 10 μM, 24 h
Method in brief: as §3

[9] = tested on: IL-1β; assay: IL-1β protein expression in CVB3-infected cardiomyocytes; format: cell-based, rat; conditions: 10 μM, 24 h
Method in brief: as §3

[10] = tested on: IL-1β mRNA; assay: IL-1β mRNA expression in CVB3-infected cardiomyocytes; format: cell-based, rat; conditions: 10 μM, 12 h
Method in brief: as §2

[11] = 24 h stability in blood at room temperature; format: in vitro ADME, rat; conditions: unpublished data
[12] = tested on: CVB3 (Nancy strain); assay: Anti-viral activity assay in CVB3-infected cardiomyocytes; format: cell-based, coxsackievirus B3; conditions: for IC50: Enterovirus B, CVB3, Cardiomyocyte, 72 h; for TI (TC50/IC50): cardiomyocytes
Method in brief: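 Neonatal rat cardiomyocytes grown to confluence (about 1x10^4 cells/well) were infected with CVB3 (Nancy strain, 100 TCID50) for 2 h in six replicates. Cells were washed three times with PBS, then exposed to serial dilutions of test compound for 72 h. XTT plus phenazine methosulfate was added for 2 h, and OD was read at 450 nm (reference 690 nm). Inhibition was (ODtv−ODcv)/(ODcd−ODcv)x100, giving IC50 and TI (TC50/IC50).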

[13] = tested on: CVB3-induced myocarditis; assay: CVB3-induced viral myocarditis mouse model, cardiac pathological score; format: in vivo, BALB/c mice; conditions: for Pathological score (grade): day 7, n=10; for Myocardial damage compared with the infected control (model) group: 20, 40 and 60 mg/kg, day 7
Method in brief: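 Four-week-old male BALB/c mice (n=10/group, pathogen-free) received CVB3 i.p. at 100xTCID50 in 0.1 ml RPMI 1640. From day 2, interferon alpha was given i.p. once daily, and test compound at 20, 40 or 60 mg/kg was given by oral gavage in 0.5% CMC-saline. On day 7, ventricles were formalin-fixed, paraffin-embedded, cut at 4 µm and H&E stained. Inflamed fraction of the section (eyepiece grid, x200) was graded 0–4 (<25%, 25–50%, 50–75%, >75%).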

[14] = ref Yuan et al., 1992; cited from earlier work
[15] = tested on: IL-6; assay: IL-6 level in culture supernatant of CVB3-infected cardiomyocytes; format: cell-based, rat; conditions: 10 μM, 72 h; viral control 337.46 ± 29.22
[16] = tested on: TNF-α; assay: TNF-α level in culture supernatant of CVB3-infected cardiomyocytes; format: cell-based, rat; conditions: 10 μM, 72 h; viral control 80.12 ± 8.40
[17] = tested on: IL-1β; assay: IL-1β level in culture supernatant of CVB3-infected cardiomyocytes; format: cell-based, rat; conditions: 10 μM, 72 h; viral control 163.64 ± 19.75

Structure (SMILES)	CC50 at 72 h [1] [µM]	50% toxic concentration (CC50) fold higher than in the cinnamaldehyde group [2] [fold]	TNF-α mRNA expression [3]	CVB3-mediated IL-6 expression (Western blot) [4]	IL-6 mRNA expression [5]	Viral titers ([6]; 20 mg/kg/day, oral gavage) [Log TCID50/mg]	Viral titers ([6]; 40 mg/kg/day) [Log TCID50/mg]	Time at which peak concentration was achieved after oral administration [7]	CVB3-mediated TNF-α expression (Western blot) [8]	CVB3-mediated IL-1β expression (Western blot) [9]	IL-1β mRNA expression [10]	Stability in blood [11]	IC50 [12] [µM]	TI (TC50/IC50) [12]	Pathological score (grade) ([13]; 20 mg/kg/day, oral gavage)	Pathological score (grade) ([13]; 40 mg/kg/day)	Pathological score (grade) ([13]; 60 mg/kg/day, oral gavage)	Myocardial damage compared with the infected control (model) group [13]	other results
COc1ccc(/C=C/C=O)cc1 [Compound 3, (E)-3-(4-methoxyphenyl)acrylaldehyde]	7.88 ± 0.82	–	–	–	–	–	–	–	–	–	–	–	–	–	–	–	–	–	–
Cc1ccc(/C=C(\Br)C=O)cc1 [Compound 4, (Z)-2-bromo-3-p-tolylacrylaldehyde]	38.6 ± 4.89	39	inhibited	markedly diminished	inhibited	3.10 ± 0.74	2.90 ± 0.57	~3.3 h	markedly diminished	markedly diminished	inhibited	stable for 24 h	11.4 ± 2.22	3.39	2.80 ± 0.70	2.10 ± 0.60	1.90 ± 0.60	significantly reduced	–
O=CC=Cc1ccccc1 [Cinnamaldehyde, 3-phenyl-2-propenal, reference compound]	0.98 ± 0.12	–	–	–	–	–	2.80 ± 0.63	–	–	–	–	–	24.2 ± 4.77	0.04	–	2.40 ± 0.50	–	–	Half-life in rat blood [14]: 4 min
Cc1ccc(/C=C/C=O)cc1 [Compound 1, (E)-3-p-tolylacrylaldehyde]	3.96 ± 0.29	–	–	–	–	–	–	–	–	–	–	–	–	–	–	–	–	–	–
O=C/C=C/c1ccc(Cl)cc1 [Compound 2, (E)-3-(4-chlorophenyl) acrylaldehyde]	6970	7114	–	–	–	3.30 ± 0.48	3.20 ± 0.63	about 1.2 h	–	–	–	stable for 24 h	2110	3.31	2.85 ± 0.70	2.85 ± 0.70	2.75 ± 0.60	no significant difference	CC50 ([2]; neonatal rat cardiomyocytes, 0.01–1000 μM, 72 h, MTT, called TC50 in methods): no obvious cytotoxicity; Viral titers ([6]; 60 mg/kg/day, oral gavage): 3.10 ± 0.57 Log TCID50/mg
O=C/C(Br)=C/c1ccc(Cl)cc1 [Compound 5, (Z)-2-bromo-3-(4-chlorophenyl) acrylaldehyde]	85.7 ± 7.63	87	inhibited	markedly diminished	inhibited	2.80 ± 0.42	–	~2.1 h	markedly diminished	markedly diminished	inhibited	stable for 24 h	2.12 ± 0.37	40.42	1.95 ± 0.40	1.75 ± 0.60	1.30 ± 0.50	significantly reduced	IL-6 level in culture supernatant [15]: 232.80 ± 19.62 pg/mL; TNF-α level in culture supernatant [16]: 43.60 ± 4.77 pg/mL; IL-1β level in culture supernatant [17]: 112.72 ± 13.60 pg/mL
